As a reminder, the IC50 is the concentration needed to halve the response being measured. A low value points to greater potency in that assay.

Test [1] concerns L1210. As to the kind of experiment: Tested in vitro for inhibition after 48 hr exposure against murine leukemia cell line L1210. The test is classed as functional, cell-based. The note with it: Mus musculus, L1210, 48 h. In short, it runs like this: (§1)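 L1210 murine leukemia cells and their melphalan-resistant L1210/L-PAM subline were used in growth-inhibition studies. IC50 is the concentration inhibiting growth by 50% after 48 h exposure, given as the mean of repeated experiments ± standard deviation.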

Test [2] deals with LoVo. As to the kind of experiment: Tested in vitro for inhibition after 144 hr exposure against human colon carcinoma LoVo cell line. The test is classed as functional, cell-based. The method in brief: (§2)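 LoVo human colon carcinoma cells and their doxorubicin-resistant LoVo/DX subline were used in growth-inhibition studies. IC50 is the concentration inhibiting growth by 50% after 144 h exposure to compound, reported as the mean of repeated experiments ± standard deviation.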

Test [3] deals with LoVo. Put plainly: Tested in vitro for inhibition after 144 hr against human colon carcinoma LoVo/DX cell line resistant to Doxorubicin (DX). It counts as functional, cell-based. The method in brief: as §2
Test [4] is described as follows: Resistance index as the ratio of IC50 against LoVo/Dx to that of LoVo. The test is classed as functional. In short, it runs like this:
(§3)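 Resistance index taken as IC50 in doxorubicin-resistant LoVo/DX human colon carcinoma cells over IC50 in parental LoVo cells. Each IC50 is the concentration giving 50% growth inhibition after 144 h exposure.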

The nature of test [5]: Resistance index as the ratio of IC50 against L1210/L-PAM to that of L1210 cell lines. The test is classed as functional.
For test [6], the system named is L1210. Put plainly: Tested in vitro for inhibition after 48 hr exposure against murine leukemia cell line L1210/L-PAM resistant to melphalan (L-PAM). The test is classed as functional, cell-based. The note with it: Mus musculus, L1210, 48 h. The method in brief: as §1
Test [7] relates to L1210. Put plainly: Tested in vitro for inhibition after 48 hr exposure against murine leukemia cell line L1210/L-PAM resistant to melphalan (L-PAM) by experiment 1. It counts as functional, cell-based. The note with it: Mus musculus, L1210, 48 h. The method in brief:
as §1

The test system of test [8] is L1210. Put plainly: Tested in vitro for inhibition after 48 hr exposure against murine leukemia cell line L1210/L-PAM resistant to melphalan (L-PAM) by experiment 2. The test is classed as functional, cell-based. To be noted: Mus musculus, L1210, 48 h. In short, it runs like this:
as §1

The subject of test [9] is L1210. Put plainly: Tested in vitro for inhibition after 48 hr exposure against murine leukemia cell line L1210 by experiment 2. The test is classed as functional, cell-based. To be noted: Mus musculus, L1210, 48 h. The method in brief: as §1
For test [10], the system named is L1210. As to the kind of experiment: Tested in vitro for inhibition after 48 hr exposure against murine leukemia cell line L1210 by experiment 1. The note with it: Mus musculus, L1210, 48 h. The test is classed as functional, cell-based. The method in brief: as §1
Test [11] can be described thus: Resistance index as the ratio of IC50 against L1210/L-PAM to that of L1210 cell lines. The test is classed as functional. In short, it runs like this: (§4)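 Resistance index computed as IC50 in melphalan-resistant L1210/L-PAM murine leukemia cells divided by IC50 in parental L1210 cells. Each IC50 is the concentration inhibiting growth by 50% after 48 h exposure, from growth-inhibition studies.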

The nature of test [12]: Resistance index as the ratio of IC50 against LoVo/Dx to that of LoVo. It counts as functional. In short, it runs like this: as §3
In test [13] the test system is L1210. As to the kind of experiment: Tested in vitro for inhibition after 48 hr exposure against murine leukemia cell line L1210/L-PAM resistant to melphalan (L-PAM)by experiment 1. It counts as functional, cell-based. To be noted: Mus musculus, L1210, 48 h. The method in brief: as §1
In test [14] the test system is L1210. Put plainly: Tested in vitro for inhibition after 48 hr exposure against murine leukemia cell line L1210/L-PAM resistant to melphalan (L-PAM)by experiment 2. It counts as functional, cell-based. The note with it: Mus musculus, L1210, 48 h. The method in brief:
as §1

The subject of test [15] is L1210. As to the kind of experiment: tested in vitro for inhibition after 48 hr exposure against murine leukemia cell line L1210/L-PAM resistant to melphalan (L-PAM by experiment 1. The test is classed as functional, cell-based. To be noted: Mus musculus, L1210, 48 h. The method in brief: as §1
Test [16] concerns L1210. As to the kind of experiment: tested in vitro for inhibition after 48 hr exposure against murine leukemia cell line L1210/L-PAM resistant to melphalan (L-PAM by experiment 2. The test is classed as functional, cell-based. The note with it: Mus musculus, L1210, 48 h. In short, it runs like this:
as §1

Test [17] is described as follows: Resistance index as the ratio of IC50 against LoVo/Dx to that of LoVo in experiment 1. The test is classed as functional. In short, it runs like this:
as §3

In test [18] the test system is L1210. As to the kind of experiment: Tested in vitro for inhibition after 48 hr exposure against murine leukemia cell line L1210/L-PAM resistant to melphalan (L-PAM) by experiment 2. The test is classed as functional, cell-based. To be noted: Mus musculus, L1210, 48 h. In short, it runs like this:
as §1

The test system of test [19] is L1210. As to the kind of experiment: Tested in vitro for inhibition after 48 hr exposure against murine leukemia cell line L1210/L-PAM resistant to melphalan (L-PAM) by experiment 1. The test is classed as functional, cell-based. To be noted: Mus musculus, L1210, 48 h. The method in brief:
as §1

Test [20] can be described thus: Resistance index as the ratio of IC50 against L1210/L-PAM to that of L1210 cell lines in experiment 2. The test is classed as functional. In short, it runs like this:
as §4

Where “and” joins values, the source holds several entries; their conditions need not be identical. Equal values may be shown once.

On to `Cc1c2c(nn1C)C(=O)N1CCC[C@H]1C=N2`, for which the IC50 in the test on L1210 [1] worked out at 8 µM; in the test with LoVo [2], 27 µM; in the test on LoVo [3] it was 32 µM. Moreover, in test [4], the RI turned out to be 1.2.
In the case of `C/C=C1/CC2C(OC)Nc3cc(OC)c(OC)cc3C(=O)N2C1` (stereo not drawn), the RI was 1.4 in test [5] and 0.5 in test [4]. The IC50 with L1210 [6] stood at 0.015 µM; with L1210 [1] it was 0.012 µM; in the test on LoVo [2] it was 0.009 µM; in the test with LoVo [3] it was 0.004 µM.
`Cc1c2c(nn1Cc1ccccc1)C(=O)N1CCC[C@H]1C=N2`: the 50% inhibitory concentration (IC50) with L1210 [1] turned out to be 3 µM; in the test with LoVo [2] it was 54 µM; in the test on LoVo [3], 25 µM. Further, the RI in test [4] was 0.5.
Taken in the same sequence, the figures for `Cc1nn(C)c2c1N=C[C@@H]1CCCN1C2=O` were 22 µM, 42 µM, 39 µM and 0.9.
For the compound `COc1cccc2c1C(=O)c1c(O)c3c(c(O)c1C2=O)C[C@@](O)(C(=O)CO)C[C@@H]3O[C@H]1C[C@H](N)[C@H](O)[C@H](C)O1` [DOXORUBICIN], the IC50 in the test with L1210 [6] was 0.06 µM; in the test with L1210 [1], 0.05 µM; with LoVo [2] it was 0.057 µM; in the test on LoVo [3], 7.6 µM. The RI in test [4] was determined as 133.
As to `COc1cc2c(cc1O)N=C[C@@H]1CCCN1C2=O`, in the test with L1210 [1], half-maximal inhibition (IC50) required 0.38 µM. This counts as sub-micromolar.
In the case of `COC(=O)c1nn(C)c2c1N=C[C@@H]1CCCN1C2=O`, the figures for the IC50 with L1210 [1], with LoVo [2] and with LoVo [3] were 27 µM, 54 µM and 60 µM, respectively. For the same compound, the RI in [4] came to 1.12.
As to `CCn1nc(C)c2c1C(=O)N1CCC[C@H]1C=N2`, the IC50 with L1210 [7] was 101 µM; in the test with L1210 [8] it was 125 µM; with L1210 [9], 69 µM; with L1210 [10] it was 40 µM; in the test with LoVo [2] it was greater than 215 µM; in the test on LoVo [3], greater than 215 µM. Further, in test [11], the RI amounted to 2.5.
As to `Cc1c2c(nn1Cc1ccc(Cl)cc1)C(=O)N1CCC[C@H]1C=N2`, the IC50 in the test on L1210 [7] came out at 0.16 µM; in the test on L1210 [8], 0.27 µM; in the test on L1210 [9], 0.8 µM; in the test on L1210 [10], 0.5 µM; in the test with LoVo [2], 37 µM; in the test with LoVo [3], 11 µM. The RI was 0.3 in test [12]; 2.8 and 3.1 in test [11].
In the case of `Cc1nn(Cc2ccccc2)c2c1N=C[C@@H]1CCCN1C2=O`, the results for the IC50 in the test on L1210 [1], in the test on LoVo [2] and in the test with LoVo [3] were 20 µM, 46 µM and 38 µM, respectively. Further, the RI in test [4] was found to be 0.8.
For `Cc1ccc(Cn2nc3c(c2C)N=C[C@@H]2CCCN2C3=O)cc1C`, the IC50 was determined as 8 µM in the test with L1210 [7]; 4 µM in the test with L1210 [8]; 5 µM in the test with L1210 [9]; 4 µM with L1210 [10]; 40 µM with LoVo [2]; 6 µM with LoVo [3]. Moreover, the RI in test [12] was 0.2.
Consider `N[C@@H](Cc1ccc(N(CCCl)CCCl)cc1)C(=O)O`, for which the figures for the RI in [5] and in test [4] were 3.1 and 1.18, respectively. Also, the IC50 in the test with L1210 [6] came to 47 µM; in the test with L1210 [1], 15.3 µM; in the test with LoVo [2], 4.09 µM; in the test on LoVo [3] it was 4.9 µM.
Turning to `CC(C)c1c2c(nn1Cc1ccccc1)C(=O)N1CCC[C@H]1C=N2`, the RI in test [5] is 0.97; in [4], 0.2. The IC50 stood at 11 µM with L1210 [6], 12 µM with L1210 [1], 30 µM in the test on LoVo [2] and 8 µM in the test with LoVo [3].
Regarding `COc1ccc(Cn2nc3c(c2C)N=C[C@@H]2CCCN2C3=O)cc1`, the IC50 in the test with L1210 [9] turned out to be 11 µM; with L1210 [10] it was 19 µM; in the test on LoVo [2] it was 48.4 µM; in the test with L1210 [13], 3 µM; in the test on LoVo [3], 32 µM; in the test on L1210 [14] it was 6 µM. For the same compound, the RI in [12] was 0.7.
As for `COC(=O)c1c2c(nn1C)C(=O)N1CCC[C@H]1C=N2`, the IC50 in the test on L1210 [15] was 69 µM; in the test with L1210 [9], 41 µM; with L1210 [10], 31 µM; in the test with LoVo [2], greater than 162 µM; with LoVo [3], greater than 162 µM; with L1210 [16], 62 µM. Moreover, the RI in test [11] is 2.2 and 1.5.
Turning to `CCn1nc2c(c1C)N=C[C@@H]1CCCN1C2=O`, the RI in test [17] is 0.4; in test [20] it was 0.9 and 2. The concentration for half-maximal inhibition (IC50) in the test on L1210 [18] amounted to 13 µM; with L1210 [9], 6 µM; in the test on L1210 [10] it was 7 µM; in the test with LoVo [2] it was 15 µM; in the test with LoVo [3], 6 µM; in the test with L1210 [19], 6 µM.
